Assay results taken from ChEMBL document CHEMBL3826896, “Synthesis of lignan conjugates via cyclopropanation: Antimicrobial and antioxidant studies” (Bioorg Med Chem Lett, 2016).
Converted amounts (≈) assume the structure as drawn.

Tests used:
[1] = test system: Staphylococcus aureus; experiment: Antimicrobial activity against Staphylococcus aureus after 24 hrs by broth dilution method; assay type: functional
How it was run: (§1)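 MIC by broth dilution in triplicate, reported as mean ± SD. Panel: bacteria S. aureus, S. pyogenes, E. coli; fungi C. neoformans, A. niger, A. flavus. Ciprofloxacin served as positive control for bacteria and nystatin for fungi. DMSO was the solvent and solvent control.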

[2] = test system: Streptococcus pyogenes; experiment: Antimicrobial activity against Streptococcus pyogenes after 24 hrs by broth dilution method; assay type: functional; how it was run: as §1
[3] = test system: Escherichia coli; experiment: Antimicrobial activity against Escherichia coli after 24 hrs by broth dilution method; assay type: functional; how it was run: as §1
[4] = test system: Cryptococcus neoformans; experiment: Antimicrobial activity against Cryptococcus neoformans after 72 hrs by broth dilution method; assay type: functional; how it was run: as §1
[5] = test system: Aspergillus niger; experiment: Antimicrobial activity against Aspergillus niger after 72 hrs by broth dilution method; assay type: functional; how it was run: as §1
[6] = test system: Aspergillus flavus; experiment: Antimicrobial activity against Aspergillus flavus after 72 hrs by broth dilution method; assay type: functional; how it was run: as §1
[7] = Antioxidant activity assessed as DPPH radical scavenging activity at 20 ug/ml after 20 mins by spectrophotometry relative to control; assay type: physicochemical
How it was run: (§2)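 Radical scavenging measured in vitro by DPPH and by hydroxyl radical scavenging assays. Each run in triplicate at five concentrations, reported as mean ± SD of three replicates.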

[8] = Antioxidant activity assessed as DPPH radical scavenging activity at 40 ug/ml after 20 mins by spectrophotometry relative to control; assay type: physicochemical; how it was run: as §2
[9] = Antioxidant activity assessed as DPPH radical scavenging activity at 60 ug/ml after 20 mins by spectrophotometry relative to control; assay type: physicochemical; how it was run: as §2
[10] = Antioxidant activity assessed as DPPH radical scavenging activity at 80 ug/ml after 20 mins by spectrophotometry relative to control; assay type: physicochemical; how it was run: as §2
[11] = Antioxidant activity assessed as DPPH radical scavenging activity at 100 ug/ml after 20 mins by spectrophotometry relative to control; assay type: physicochemical; how it was run: as §2
[12] = Antioxidant activity assessed as hydroxyl radical scavenging activity at 20 ug/ml after 60 mins relative to control; assay type: physicochemical; conditions: 1 h; how it was run: as §2
[13] = Antioxidant activity assessed as hydroxyl radical scavenging activity at 40 ug/ml after 60 mins relative to control; assay type: physicochemical; conditions: 1 h; how it was run: as §2
[14] = Antioxidant activity assessed as hydroxyl radical scavenging activity at 60 ug/ml after 60 mins relative to control; assay type: physicochemical; conditions: 1 h; how it was run: as §2
[15] = Antioxidant activity assessed as hydroxyl radical scavenging activity at 80 ug/ml after 60 mins relative to control; assay type: physicochemical; conditions: 1 h; how it was run: as §2
[16] = Antioxidant activity assessed as hydroxyl radical scavenging activity at 100 ug/ml after 60 mins relative to control; assay type: physicochemical; conditions: 1 h; how it was run: as §2

Compound `CCOC(=O)[C@@H]1CC(=O)c2sccc2[C@H]1c1ccc(OC)cc1OC` has an MIC [1] of 50 µg/mL (≈ 139 µM), an MIC [2] of 50 µg/mL (≈ 139 µM) and an MIC [3] of 75 µg/mL (≈ 208 µM). For the same compound, the MIC [4] was 50 µg/mL (≈ 139 µM), the MIC [5] was 100 µg/mL (≈ 277 µM) and the MIC [6] was 75 µg/mL (≈ 208 µM). The Activity [7] was 9.76%, the Activity [8] was 11.76% and the Activity [9] was 14.98%. For the same compound, the Activity [10] was 18.64%, the Activity [11] was 20.76% and the Activity [12] was 10.05%. It also gave an Activity [13] of 12.76%, an Activity [14] of 19.87% and an Activity [15] of 23.87%. It also gave an Activity [16] of 26.82%.

For `CCOC(=O)C1C(C(=O)c2cccs2)C1c1ccc(OC)cc1OC` (configuration not stated), the MIC [1] was 25 µg/mL (≈ 69.4 µM), the MIC [2] was 25 µg/mL (≈ 69.4 µM) and the MIC [3] was 25 µg/mL (≈ 69.4 µM). For the same compound, the MIC [4] was 25 µg/mL (≈ 69.4 µM), the MIC [5] was 50 µg/mL (≈ 139 µM) and the MIC [6] was 50 µg/mL (≈ 139 µM).

`O=C1O[C@H]([C@@H](O)CO)C(O)=C1O` [ASCORBIC ACID] showed an Activity [7] of 15.08%, an Activity [8] of 16.87% and an Activity [9] of 21.98%. For the same compound, the Activity [10] was 24.25% and the Activity [11] was 28.65%.

For `CCOC(=O)[C@@H]1CC(=O)c2sccc2[C@H]1c1cc(OC)cc(OC)c1`, the MIC [1] was 12.5 µg/mL (≈ 34.7 µM), the MIC [2] was 25 µg/mL (≈ 69.4 µM) and the MIC [3] was 12.5 µg/mL (≈ 34.7 µM). It also gave an MIC [4] of 12.5 µg/mL (≈ 34.7 µM), an MIC [5] of 25 µg/mL (≈ 69.4 µM) and an MIC [6] of 25 µg/mL (≈ 69.4 µM). The Activity [7] was 18.56%, the Activity [8] was 19.97% and the Activity [9] was 24.76%. The Activity [10] was 27.43%, the Activity [11] was 31.54% and the Activity [12] was 16.76%. It also gave an Activity [13] of 20.65%, an Activity [14] of 29.65% and an Activity [15] of 36.32%. It also gave an Activity [16] of 41.5%.

Compound `CCOC(=O)[C@@H]1CC(=O)c2sccc2[C@H]1c1ccc(OC)c(OC)c1` has an MIC [1] of 50 µg/mL (≈ 139 µM), an MIC [2] of 50 µg/mL (≈ 139 µM) and an MIC [3] of 25 µg/mL (≈ 69.4 µM). It also gave an MIC [4] of 25 µg/mL (≈ 69.4 µM), an MIC [5] of 25 µg/mL (≈ 69.4 µM) and an MIC [6] of 50 µg/mL (≈ 139 µM). The Activity [7] was 14.65%, the Activity [8] was 14.76% and the Activity [9] was 20.93%. For the same compound, the Activity [10] was 22.87%, the Activity [11] was 25.54% and the Activity [12] was 12.23%. It also gave an Activity [13] of 16.64%, an Activity [14] of 24.07% and an Activity [15] of 30.37%. For the same compound, the Activity [16] was 34.02%.

For `COc1ccc(O)c(C(C)(C)C)c1.COc1ccc(O)cc1C(C)(C)C` [BUTYLATED HYDROXYANISOLE], the Activity [12] was 13.87%, the Activity [13] was 17.95% and the Activity [14] was 25.58%. The Activity [15] was 32.03% and the Activity [16] was 36.87%.

Compound `CCOC(=O)C1C(C(=O)c2cccs2)C1c1ccc(OC)cc1` (configuration not stated) has an MIC [1] of 50 µg/mL (≈ 151 µM), an MIC [2] of 50 µg/mL (≈ 151 µM) and an MIC [3] of 50 µg/mL (≈ 151 µM). The MIC [4] was 50 µg/mL (≈ 151 µM), the MIC [5] was 100 µg/mL (≈ 303 µM) and the MIC [6] was 100 µg/mL (≈ 303 µM).

In the case of `CCOC(=O)[C@@H]1CC(=O)c2sccc2[C@H]1c1ccccc1OC`, the MIC [1] is reported as 25 µg/mL (≈ 75.7 µM), the MIC [2] is reported as 50 µg/mL (≈ 151 µM) and the MIC [3] is reported as 50 µg/mL (≈ 151 µM). The MIC [4] was 25 µg/mL (≈ 75.7 µM), the MIC [5] was 25 µg/mL (≈ 75.7 µM) and the MIC [6] was 50 µg/mL (≈ 151 µM). It also gave an Activity [7] of 10.76%, an Activity [8] of 13.54% and an Activity [9] of 17.76%. The Activity [10] was 19.65%, the Activity [11] was 21.65% and the Activity [12] was 11.87%. For the same compound, the Activity [13] was 15.98%, the Activity [14] was 22.76% and the Activity [15] was 29.77%. For the same compound, the Activity [16] was 31.56%.

Work on `CCOC(=O)[C@@H]1CC(=O)c2sccc2[C@H]1c1ccc(OC)cc1` yielded an MIC [1] of 50 µg/mL (≈ 151 µM), an MIC [2] of 25 µg/mL (≈ 75.7 µM) and an MIC [3] of 50 µg/mL (≈ 151 µM). It also gave an MIC [4] of 50 µg/mL (≈ 151 µM), an MIC [5] of 25 µg/mL (≈ 75.7 µM) and an MIC [6] of 50 µg/mL (≈ 151 µM). The Activity [7] was 15.02%, the Activity [8] was 16.71% and the Activity [9] was 20.31%. It also gave an Activity [10] of 23.92%, an Activity [11] of 26.22% and an Activity [12] of 13.03%. The Activity [13] was 17.98%, the Activity [14] was 24.76% and the Activity [15] was 30.98%. It also gave an Activity [16] of 34.09%.

With `CCOC(=O)C1C(C(=O)c2cccs2)C1c1ccc(OCC)cc1` (configuration not stated) the MIC [1] was 12.5 µg/mL (≈ 36.3 µM), the MIC [2] was 25 µg/mL (≈ 72.6 µM) and the MIC [3] was 25 µg/mL (≈ 72.6 µM). For the same compound, the MIC [4] was 12.5 µg/mL (≈ 36.3 µM), the MIC [5] was 12.5 µg/mL (≈ 36.3 µM) and the MIC [6] was 25 µg/mL (≈ 72.6 µM).

With `O=C(O)c1cn(C2CC2)c2cc(N3CCNCC3)c(F)cc2c1=O` [CIPROFLOXACIN] the MIC [2] was 50 µg/mL (≈ 151 µM) and the MIC [3] was 25 µg/mL (≈ 75.4 µM).

`CCOC(=O)C1C(C(=O)c2cccs2)C1c1ccc(OC)c(OC)c1` (configuration not stated) showed an MIC [1] of 25 µg/mL (≈ 69.4 µM), an MIC [2] of 50 µg/mL (≈ 139 µM) and an MIC [3] of 25 µg/mL (≈ 69.4 µM). The MIC [4] was 25 µg/mL (≈ 69.4 µM), the MIC [5] was 25 µg/mL (≈ 69.4 µM) and the MIC [6] was 50 µg/mL (≈ 139 µM).

`CCOC(=O)C1C(C(=O)c2cccs2)C1c1ccccc1OC` (configuration not stated) showed an MIC [1] of 50 µg/mL (≈ 151 µM), an MIC [2] of 100 µg/mL (≈ 303 µM) and an MIC [3] of 75 µg/mL (≈ 227 µM). For the same compound, the MIC [4] was 75 µg/mL (≈ 227 µM), the MIC [5] was 75 µg/mL (≈ 227 µM) and the MIC [6] was 25 µg/mL (≈ 75.7 µM).

Compound NYSTATIN has an MIC [4] of 25 µg/mL, an MIC [5] of 50 µg/mL and an MIC [6] of 50 µg/mL.

`CCOC(=O)C1C(C(=O)c2cccs2)C1c1cc(OC)cc(OC)c1` (configuration not stated) gave an MIC [1] of 50 µg/mL (≈ 139 µM), an MIC [2] of 75 µg/mL (≈ 208 µM) and an MIC [3] of 75 µg/mL (≈ 208 µM). The MIC [4] was 50 µg/mL (≈ 139 µM), the MIC [5] was 50 µg/mL (≈ 139 µM) and the MIC [6] was 75 µg/mL (≈ 208 µM).

`CCOC(=O)[C@@H]1CC(=O)c2sccc2[C@H]1c1ccc(OCC)cc1` showed an MIC [1] of 75 µg/mL (≈ 218 µM), an MIC [2] of 50 µg/mL (≈ 145 µM) and an MIC [3] of 50 µg/mL (≈ 145 µM). The MIC [4] was 25 µg/mL (≈ 72.6 µM), the MIC [5] was 75 µg/mL (≈ 218 µM) and the MIC [6] was 100 µg/mL (≈ 290 µM). For the same compound, the Activity [7] was 17.08%, the Activity [8] was 18.54% and the Activity [9] was 22.87%. It also gave an Activity [10] of 25.43%, an Activity [11] of 28.96% and an Activity [12] of 15.43%. It also gave an Activity [13] of 19.76%, an Activity [14] of 26.98% and an Activity [15] of 34.13%. The Activity [16] was 37.99%.
